TRPC4 potent: allosteric potentiators of mouse TRPC4 channel; HEK293 TRPC4beta/mu-opioid, DAMGO EC20, Fluo-4 Ca2+ flux; active compounds read high; B-score at 10 µM; 0.42% of 310,000 active;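 active = B-score of calcium response area above 5 SD of library B-scores, with initial fluorescence ratio within 5 SD of library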;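 also: B-score of integrated fluorescence ratio over time as area under calcium response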
TRPC4 inh: blocks the mouse TRPC4 cation channel. Q9QUQ5. HEK293 TRPC4beta/mu-opioid, DAMGO-evoked Fluo4 calcium flux; active compounds read low. B-score at 10 µM. 0.39% of 300,000 active;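 active = B-score over 3 SD under the library average, no early fluorescence shift, positive overall ratio signal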
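Test system – stable TRPC4beta/mu-opioid receptor HEK293 cells · Probe or stimulus – DAMGO, a submaximal dose followed by a maximal one · Dosing – one concentration per compound · Signal – Fluo4 calcium fluorescence by kinetic imaging, 5 s 1 Hz baseline · Evaluation – per-well B score of integrated baseline-normalized Fluo4 ratio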
TRPC4 act: opens the mouse TRPC4 cation channel; Q9QUQ5; HEK293 TRPC4beta/mu-opioid, Fluo4 calcium fluorescence; active compounds read high; B-score at 10 µM; 0.49% of 310,000 active; AID 2237;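 active = B-score above 5 SD of library B-scores, and initial fluorescence ratio not above library mean plus 5 SD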;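 also: positive B-score marks a calcium rise read as TRPC4 activation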
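Assay system: HEK293 cells stably co-expressing mouse TRPC4beta and mu-opioid receptor / Timing: Fluo4 dye loading 45 min at room temperature, 110 s recording / Signal: Fluo4 calcium-sensitive dye fluorescence, kinetic, 1 Hz baseline / Read-out: integrated baseline-normalised fluorescence ratio, converted to per-well B score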
TRPC6 activator: mouse TRPC6 channel activation; HEK293-TRPC6 membrane potential dye fluorescence; active compounds read high; B-score at 10 µM; 0.13% of 310,000 active; AID 2550;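 active = B-score of the integrated fluorescence ratio above library mean plus 3 SD, and starting fluorescence ratio within library mean plus 5 SD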;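 also: higher score means more depolarization so channel activation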
Target sequence (Q61143 whole entry, looked up): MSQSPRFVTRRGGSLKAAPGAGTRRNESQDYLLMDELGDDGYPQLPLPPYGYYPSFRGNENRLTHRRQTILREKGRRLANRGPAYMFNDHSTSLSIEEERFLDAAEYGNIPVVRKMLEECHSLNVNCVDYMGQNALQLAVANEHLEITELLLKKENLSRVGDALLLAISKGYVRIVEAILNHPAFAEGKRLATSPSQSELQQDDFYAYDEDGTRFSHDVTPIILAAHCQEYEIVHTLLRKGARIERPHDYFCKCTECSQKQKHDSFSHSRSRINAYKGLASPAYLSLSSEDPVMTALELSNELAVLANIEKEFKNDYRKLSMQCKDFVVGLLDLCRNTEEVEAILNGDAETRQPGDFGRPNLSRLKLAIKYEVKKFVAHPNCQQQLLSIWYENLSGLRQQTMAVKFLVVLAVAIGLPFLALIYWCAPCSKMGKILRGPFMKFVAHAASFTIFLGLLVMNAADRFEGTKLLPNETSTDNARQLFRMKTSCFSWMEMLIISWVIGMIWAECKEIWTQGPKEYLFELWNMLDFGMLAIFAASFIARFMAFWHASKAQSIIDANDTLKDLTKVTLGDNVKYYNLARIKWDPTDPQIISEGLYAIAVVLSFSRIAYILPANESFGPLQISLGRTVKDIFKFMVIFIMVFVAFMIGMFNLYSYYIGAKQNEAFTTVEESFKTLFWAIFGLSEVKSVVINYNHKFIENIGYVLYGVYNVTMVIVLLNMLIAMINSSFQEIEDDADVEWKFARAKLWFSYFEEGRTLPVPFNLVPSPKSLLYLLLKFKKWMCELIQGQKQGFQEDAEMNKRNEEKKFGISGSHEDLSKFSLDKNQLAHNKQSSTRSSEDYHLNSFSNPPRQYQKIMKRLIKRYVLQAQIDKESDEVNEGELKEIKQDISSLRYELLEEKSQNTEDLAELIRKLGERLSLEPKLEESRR
TRPC6 inh: mouse TRPC6 channel inhibition; Q61143; HEK293-TRPC6, membrane potential dye, ACh-evoked depolarization; active compounds read low; B-score at 10 µM; 1.1% of 310,000 active;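 active = B-score under library mean minus 3 SD, initial fluorescence not abnormally high, positive integrated signal ratio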;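 also: B-score derived from integrated fluorescence ratio over the kinetic read; more negative B-score means stronger inhibition of depolarization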
TRPC4 spec 2: second check of whether TRPC6 inhibitors also affect mouse TRPC4; AID 2776; HEK293 TRPC4/MOR, membrane potential dye fluorescence; channel activated by saturating DAMGO dose; inhibition, % at 10 µM; 42% of 920 active; shares compounds with TRPC6 inh;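 active = compounds whose fluorescence signal differed from control wells by over 3 SD, either direction, in both duplicate plates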
TRPC4 spec: tests whether TRPC6 inhibitors also affect mouse TRPC4; shares compounds with TRPC6 inh; HEK293 TRPC4/mu-opioid, membrane potential fluorescence; activity change, negative = inhibition, % at 10 µM; 61% of 920 active;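 active = rise or fall in signal beyond 3 SD of buffer-only wells in both replicate plates, either sign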;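 also: integrated kinetic ratio of fluorescence range over baseline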
HEK293 MPD ctr 2-1: parental HEK293 nonspecific activity of TRPC6 inhibitors, second screen | shares compounds with TRPC6 inh | parental HEK293 membrane potential dye fluorescence; maximal acetylcholine challenge after compound addition | signal change vs control, % at 10 µM | 31% of 920 active | AID 2779;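 active = membrane potential signal moving either way by over 3 SD of the maximum-effect control, in both duplicate plates, meaning non-specific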
HEK293 MPD ctr-1: parental HEK293 nonspecific activity of TRPC6 inhibitors; membrane potential signal change, % at 10 µM; AID 2780; 60% of 920 active; parental HEK293 membrane potential dye fluorescence; shares compounds with TRPC6 inh;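 active = membrane potential signal shifting up or down by more than 3 SD of buffer-only wells, on both duplicate plates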
HEK293 MPD ctr-2: parental HEK293 nonspecific activity of TRPC6 modulators | AID 488924 | shares compounds with TRPC6 inh | membrane potential dye fluorescence | 51% of 2,400 active | membrane potential signal change, % at 10 µM;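 active = membrane potential signal moves up or down beyond 5 SD from buffer-only wells, on both duplicate plates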
HEK293 MPD ctr 2-2: second counter-screen for TRPC6 modulators: effect in parental HEK293 cells; membrane potential dye fluorescence; after compound, maximal acetylcholine stimulation; inhibition, % at 10 µM; 14% of 2,400 active; shares compounds with TRPC6 inh;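 active = membrane potential signal drops by more than 5 SD from the mean control signal, in both duplicate plates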;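 also: plate controls were acetylcholine ECmax control wells for no effect and buffer only wells for full effect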
TRPC4/MOR mod: selectivity of TRPC6 modulators against mouse TRPC4; 69% of 2,400 active; HEK293 TRPC4/mu-opioid, membrane potential fluorescence; percent change from control (negative = decrease, positive = increase), % at 10 µM; shares compounds with TRPC6 inh;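 active = membrane potential signal moved up or down beyond 5 SD of buffer control wells, in both duplicate plates, actives on both sides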;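 also: plate controls were assay buffer wells for no effect and DAMGO maximal-effect wells for full effect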
TRPC4/MOR inh 2: mouse TRPC4 off-target activity of TRPC6 modulators, second screen. 55% of 2,400 active. HEK293 TRPC4/mu-opioid, membrane potential dye fluorescence; stimulated with maximal-effect DAMGO. shares compounds with TRPC6 inh. inhibition, % at 10 µM. AID 488928;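 active = drop in membrane potential signal beyond 5 SD of the control wells in both duplicate plates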;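 also: TRPC4 counter screen for TRPC6 hits run under conditions tuned for TRPC6 not TRPC4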
TRPC6 inh conf: mouse TRPC6 inhibitor confirmation; inhibition, % at 10 µM; AID 488960; 43% of 3,300 active; HEK293-TRPC6, membrane potential dye, ACh-evoked depolarization; shares compounds with TRPC6 inh;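 active = fluorescence ratio falls more than 5 SD below the full-stimulation control mean, in both duplicate runs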;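 also: integrated fluorescence ratio of peak minus minimum over baseline after agonist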
TRPC6 act confirm: confirmation of mouse TRPC6 activators. activation, % at 10 µM. shares compounds with TRPC6 inh. HEK293-TRPC6 membrane potential dye fluorescence, FDSS. 11% of 2,800 active;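 active = ratio signal rise beyond 5 SD above unstimulated control wells' mean, seen in both duplicate runs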;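 also: plate controls were buffer EC0 wells for no effect and acetylcholine ECmax response for full effect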
The depositor's hits bear a star; i = inactive; nt = no result shown. Shown are actives, neighbours in structure and some others; about 2.3% of the full set was active somewhere.

SMILES | TRPC4 potent | TRPC4 inh | TRPC4 act | TRPC6 activator | TRPC6 inh | TRPC4 spec 2 | TRPC4 spec | HEK293 MPD ctr 2-1 | HEK293 MPD ctr-1 | HEK293 MPD ctr-2 | HEK293 MPD ctr 2-2 | TRPC4/MOR mod | TRPC4/MOR inh 2 | TRPC6 inh conf | TRPC6 act confirm
Cc1ccc2nc3c(cc(C(=O)NCCc4ccccc4)c(=N)n3CCCN3CCOCC3)c(=O)n2c1 | i | i | i | i | -6* | nt | nt | nt | nt | i | i | i | 54%* | i | i
CCOc1cc(S(=O)(=O)N2CCCCCC2)ccc1F | i | i | i | i | -6.7* | i | i | i | i | nt | nt | nt | nt | i | i
N=c1c(C(=O)NC2CCCCC2)cc2c(=O)n3ccccc3nc2n1Cc1ccccc1 | i | i | i | i | -8* | nt | nt | nt | nt | -142%* | i | -36%* | 50%* | 46%* | i
CCOC(=O)c1c(C)n(C)c2ccc(OC)c(NC(=O)CCN3CCC(Cc4ccccc4)CC3)c12 | i | i | i | i | -5.2* | nt | nt | nt | nt | i | i | i | 70%* | 54%* | i
CC(C)CNCC(=O)N1c2ccccc2Sc2ccccc21 | i | i | i | i | -5.7* | nt | nt | nt | nt | 124%* | i | 16%* | 56%* | i | nt
Clc1cccc(OCCCN2CCCC2)c1Cl | i | i | i | i | i | nt | nt | nt | nt | nt | nt | nt | nt | nt | nt
CCCCN(CCCC)c1nc(OC)nc(-n2nnc(C(C)=O)c2C)n1 | i | i | i | 11* | i | nt | nt | nt | nt | 240%* | i | 57%* | i | i | 96%*
CC(C)c1ccc(N=C2N=C(N)c3ccccc32)cc1 | i | i | i | i | -6.1* | nt | nt | nt | nt | i | i | -29%* | 77%* | 73%* | i
O=C(CCSCc1ccccc1F)NCc1ccc(F)cc1 | i | i | i | i | i | nt | nt | nt | nt | nt | nt | nt | nt | nt | nt
CCOC(=O)SC1=N/C(=C\c2ccc(N(C)C)cc2)C(=O)S1 | i | i | i | 12* | -6* | nt | nt | nt | nt | i | i | 12%* | i | i | i
CC(=O)Nc1ccc(/C=N/NC(=O)CNC(=O)c2ccccc2)cc1 | i | i | i | i | i | nt | nt | nt | nt | nt | nt | nt | nt | nt | nt
Oc1cccc(-c2nc3ccccc3s2)c1 | i | i | i | i | i | nt | nt | nt | nt | nt | nt | nt | nt | nt | nt
CCN(CC)CCSc1nnc(Nc2ccccc2)n1-c1ccccc1 | i | i | i | i | -7.8* | i | 2.4%* | i | 3.4%* | nt | nt | nt | nt | i | i
Cc1nc2c(C)cccc2c2c1CCS2 | i | i | i | i | i | nt | nt | nt | nt | nt | nt | nt | nt | nt | nt
COCc1ccc(CN2CCCC(CO)(Cc3cccc(Cl)c3)C2)o1 (stereo not given) | i | i | i | i | i | nt | nt | nt | nt | nt | nt | nt | nt | nt | nt
COc1ccc(NC(=S)N(CCCN2CCC(C)CC2)Cc2cccs2)cc1Cl | i | i | i | i | -6* | nt | nt | nt | nt | i | i | i | 84%* | 48%* | i
CC1(C)c2[nH]c3ccccc3c2C[C@@H]2C(=O)N(Cc3ccccc3)C(=O)N21 | i | i | i | i | i | nt | nt | nt | nt | nt | nt | nt | nt | nt | nt
CCOc1ccc(NC(=O)c2cc(=O)[nH]c3ccccc23)cc1 | i | i | i | i | i | nt | nt | nt | nt | nt | nt | nt | nt | nt | nt
CC(C)(C)n1nc2c(c1NC(=O)c1cc(Cl)ccc1[N+](=O)[O-])CS(=O)(=O)C2 | i | i | i | i | i | nt | nt | nt | nt | nt | nt | nt | nt | nt | nt
COC(=O)C[C@H]1c2cc(C(F)(F)F)ccc2S(=O)(=O)N1C1CCCC1 | i | nt | i | i | i | nt | nt | nt | nt | nt | nt | nt | nt | nt | nt
CN1CCN(c2nc(-c3cccs3)nc3ccccc23)CC1 | i | i | i | i | -8.2* | 32%* | -28%* | i | -344%* | nt | nt | nt | nt | 69%* | i
COc1cccc(N=Nc2c(N)[nH]n3c(=O)cc(-c4ccccc4)nc23)c1 | i | i | i | i | -5.3* | nt | nt | nt | nt | i | i | -20%* | 66%* | i | i
COCc1c(C#N)c(NCCc2ccc(F)cc2)nc(C)c1[N+](=O)[O-] | i | i | i | i | -8* | i | i | i | i | nt | nt | nt | nt | i | i
CCOc1ccccc1/C=C(/NC(=O)c1ccccc1)C(=O)N1CCCCC1 | i | i | i | i | i | nt | nt | nt | nt | nt | nt | nt | nt | nt | nt
CCOC(=O)c1ccc(COC(=O)c2ccc3c(c2)-c2ccccc2C3=O)cc1 | i | i | i | i | i | nt | nt | nt | nt | nt | nt | nt | nt | nt | nt
Cc1cc(N2CCCCC2)nc2ccc(NC(=O)CCC(=O)NCCC(C)C)cc12 | i | i | i | i | -8* | i | -16%* | 224%* | -228%* | nt | nt | nt | nt | i | i
Cc1ccc2nc3c(cc(C(=O)NC4CCCC4)c(=N)n3C3CCCCC3)c(=O)n2c1 | i | i | i | i | -6.4* | nt | nt | nt | nt | -186%* | i | -32%* | 43%* | 58%* | i
Cc1cc2nc3c(=O)[nH]c(=S)[nH]c3nc2cc1NC(=O)C(F)(F)F | i | i | i | i | i | nt | nt | nt | nt | nt | nt | nt | nt | nt | nt
